Results taken from ChEMBL document CHEMBL4130436, “Meroterpenoids from a Medicinal Fungus Antrodia cinnamomea” (2017).

Legend:
A549 = assay: Growth inhibition of human A549 cells after 48 hrs by SRB assay; format: functional; settings: A549, 48 h
Summary of the method: (§1)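 Cells (from ATCC) grown in RPMI-1640 with 10% FBS and penicillin/streptomycin/amphotericin B, 37 °C, 5% CO2. Seeded overnight, then exposed to various compound concentrations for 48 h. A time-zero plate fixed with 10% TCA at dosing. After treatment, cells fixed with 10% TCA, stained with 0.4% SRB in 1% acetic acid, lysed in 10 mM Trizma base, A515 read. GI50 = concentration giving 50% reduction of the control protein increase.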

PC-3 = assay: Growth inhibition of human PC3 cells after 48 hrs by SRB assay; format: functional; settings: PC-3, 48 h; summary of the method: as §1

Compound	GI50 (A549)	GI50 (PC-3)
COC1=CC(=O)C(C/C=C(\C)CC/C=C(\C)CCC=C(C)C)=C(C)C1=O	> 30 µM	> 30 µM
COC1=C[C@H](O)[C@H](C/C=C(\C)CC/C=C(\C)C[C@@H]2C[C@@H](C)C(=O)O2)[C@@H](C)C1=O	> 30 µM	> 30 µM
COC1=C(OC)[C@H](OC(C)=O)[C@H](C/C=C(\C)CC/C=C(\C)C[C@H](O)/C=C(\C)C(=O)O)[C@@H](C)C1=O	> 30 µM	> 30 µM
COC1=C(OC)[C@H](O)[C@H](C/C=C(\C)CC/C=C(\C)CCC=C(C)C)[C@@H](C)C1=O [ANTROQUINONOL]	5.7 µM	13.5 µM
COC1=C(OC)[C@H](OC(C)=O)[C@H](C/C=C(\C)CC/C=C(\C)C[C@H](O)/C=C(\C)CO)[C@@H](C)C1=O	29 µM	> 30 µM
COC1=C[C@H](O)[C@H](C/C=C(\C)CC/C=C(\C)CCC=C(C)C)[C@@H](C)C1=O	16.4 µM	> 30 µM
COC1=C(OC)C(=O)C(C/C=C(\C)CC/C=C(\C)CCC=C(C)C)=C(C)C1=O	> 30 µM	> 30 µM
COC1=C(O)[C@H](O)[C@H](C/C=C(\C)CC/C=C(\C)C[C@H](O)/C=C(\C)CO)[C@@H](C)C1=O	> 30 µM	> 30 µM
COc1cc2c(c(C)c1O)C=C[C@](C)(CC/C=C(\C)CCC=C(C)C)O2	> 30 µM	> 30 µM
COC1=C(OC)[C@H](O)[C@H](C/C=C(\C)CC/C=C(\C)C[C@H](O)/C=C(\C)CO)[C@@H](C)C1=O	12 µM	> 30 µM
COC1=C[C@H](O)[C@H](C/C=C(\C)CC/C=C(\C)C[C@H](O)/C=C(\C)CO)[C@@H](C)C1=O	> 30 µM	> 30 µM
COC1=C(OC)[C@H](O)[C@H](C/C=C(\C)CC/C=C(\C)C[C@H](O)C=C(C)C)[C@@H](C)C1=O	9.6 µM	> 30 µM
COC1=C(OC)[C@H](O)[C@H](C/C=C(\C)CC/C=C(\C)CC/C=C(\C)CO)[C@@H](C)C1=O	8.2 µM	> 30 µM
COC1=C(OC)C(=O)C(C/C=C(\C)CC/C=C(\C)C[C@H](O)C=C(C)C)=C(C)C1=O	> 30 µM	> 30 µM
COC1=C(OC)[C@H](O)[C@H](C/C=C(\C)CC/C=C(\C)C[C@@H]2C[C@@H](C)C(=O)O2)[C@@H](C)C1=O	14.1 µM	> 30 µM
O=c1[nH]cc(F)c(=O)[nH]1 [FLUOROURACIL]	4.2 µM	11.7 µM
COC1=C(OC)[C@H](OC(C)=O)[C@H](C/C=C(\C)CC/C=C(\C)C[C@@H]2C[C@@H](C)C(=O)O2)[C@@H](C)C1=O	11.3 µM	> 30 µM
COC1=C(OC)[C@H](O)[C@H](C/C=C(\C)CC/C=C(\C)CCCC(C)CO)[C@@H](C)C1=O (stereo not given in full)	7.1 µM	> 30 µM
COC1=C(OC)[C@H](O)[C@H](C/C=C(\C)CC/C=C(\C)C/C=C/C(C)(C)O)[C@@H](C)C1=O	23.8 µM	> 30 µM
COC1=C(OC)[C@H](OC(C)=O)[C@H](C/C=C(\C)CC/C=C(\C)C[C@H](O)C=C(C)C)[C@@H](C)C1=O	20.7 µM	> 30 µM
